Laboratory results: ChEMBL document CHEMBL4138078, “Structure-based virtual screening and optimization of modulators targeting Hsp90-Cdc37 interaction” (Eur J Med Chem, 2017)
Active and inactive are the calls of the source. No cut-off for these calls is given here.

Assays:
Homo sapiens [1] = organism: Homo sapiens; test: Inhibition of full length His-tagged HSP90/GST-tagged Cdc37 (unknown origin) interaction at 100 uM after 1 hr by HTRF assay relative to control
How it was run: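 HTRF assay using His-tagged full-length Hsp90 and GST-tagged Cdc37 M, each 250 nM final, in PBS with an extra 400 mM KF, pH 7.4. Compound incubated 1 h at 37 °C. Anti-GST-Cryptate and anti-6His-XL665 then added, 0.5 h at 37 °C. Ex 320 nm; ratio = (665/620 nm) × 10000. No-compound negative control and reagent-only blank.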

SK-BR-3 = test: Antiproliferative activity against human SKBR3 cells after 72 hrs by MTT assay; assay type: functional, cell-based; conditions: SK-BR-3, 72 h
How it was run: (§1)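 Cells seeded at 10000/well and left 24 h, then exposed to compounds in DMSO (200 μM down to 0.823 μM, three-fold steps) for 72 h at 37 °C. Viability was read by MTT (5 mg/mL in PBS) with formazan dissolved in DMSO, OD at 490 nm. IC50 was taken from parallel experiments as mean ± SD. Media: MCF-7 in MEM, SKBR-3 in RPMI-1640, A549 in F12K, each with 10% FCS.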

MCF7 = test: Antiproliferative activity against human MCF7 cells after 72 hrs by MTT assay; assay type: functional, cell-based; conditions: MCF7, 72 h; how it was run: as §1
[2] = Inhibition of full length His-tagged HSP90/GST-tagged Cdc37 (unknown origin) interaction after 1 hr by HTRF assay; set-up: species or system Homo sapiens
How it was run: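 Final 250 nM each of His-Hsp90 (full length) and GST-Cdc37 M in PBS with extra 400 mM KF, pH 7.4. Compound added (300 μM to 1.23 μM, three-fold steps), 1 h at 37 °C. Anti-GST-cryptate and anti-6His-XL665 added, 0.5 h at 37 °C. TR-FRET read at ex 320 nm, em 665/620 nm, ratio ×10000. No-compound and reagent-only controls included.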

A549 = test: Antiproliferative activity against human A549 cells after 72 hrs by MTT assay; assay type: functional, cell-based; conditions: A549, 72 h; how it was run: as §1
Heat shock protein HSP90 [3] = target: T1, Heat shock protein HSP90 (Homo sapiens, UniProt P07900+P08238); test: Inhibition of GA-FITC binding to N-terminal GST-tagged HSP90 (unknown origin) expressed in Escherichia coli at 100 uM after 30 mins fluorescence polarization assay relative to control
Homo sapiens [4] = organism: Homo sapiens; test: Inhibition of N-terminal GST-tagged HSP90/Cdc37 (unknown origin) interaction expressed in Escherichia coli preincubated with Cdc37 for 1 hr followed by addition to HSP90 by GST-pull down assay
How it was run: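 Pull-down with 10 μg GST-Hsp90 N-terminal domain immobilised as bait on glutathione resin spin columns. Compound incubated with Cdc37 for 1 h at 37 °C, then added to the columns. Loading buffer 25 mM Tris, 0.15 M NaCl, pH 7.2; elution with extra 10 mM reduced glutathione; spins 1 min at 1,000 × g, 4 °C. Eluate analysed by SDS-PAGE and anti-GST/anti-His western blot.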

Heat shock protein HSP90 [5] = target: T1, Heat shock protein HSP90; test: Inhibition of N-terminal GST-tagged HSP90 ATPase activity (unknown origin) expressed in Escherichia coli at 100 uM after 1 hr in presence of ATP by spectrophotometric assay relative to control
How it was run: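 ADP Hunter Plus ADP-detection kit. Compound at 100 μM final in 15 mM HEPES, 20 mM NaCl, 1 mM EDTA, 10 mM MgCl2, 0.02% Tween20, pH 7.4. Mixed in equal volumes with Hsp90 (5 μM) and ATP (100 μM), 1 h at 37 °C. Detection reagents A and B added, 30 min at room temperature; ex 540/em 620 nm. Protein-free background; no-ligand wells set as 100% activity.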

Heat shock protein HSP90 [6] = target: T1, Heat shock protein HSP90; test: Binding affinity to N-terminal GST-tagged HSP90 (unknown origin) expressed in Escherichia coli by biolayer interferometry analysis
Homo sapiens [7] = organism: Homo sapiens; test: Inhibition of full length His-tagged HSP90/GST-tagged Cdc37 (unknown origin) interaction at 10 uM after 1 hr by HTRF assay relative to control

COc1ccc(C(=O)Nc2ccccc2C(=O)NCCCCO)cc1OC
inhibition (Homo sapiens [1]): 19.3%

CC/N=C1\S[C@H](CC(=O)Nc2cccc(NC(=O)C[C@@H]3S/C(=N/CC)N(CC)C3=O)c2)C(=O)C1CC (stereo partly drawn)
inhibition (Homo sapiens [1]): < 10%

COc1cc(/C=C2\SC(=S)N(CCCCCCN3C(=O)/C(=C\c4ccc(O)c(OC)c4)SC3=S)C2=O)ccc1O
inhibition (Homo sapiens [1]): 17%

O=C1NCCCC[C@H]1N[C@@H]1CC(=O)N(c2ccc(N3C(=O)C[C@@H](N[C@@H]4CCCCNC4=O)C3=O)cc2)C1=O
inhibition (Homo sapiens [1]): < 10%

O=C(CCC(=O)Nc1ccc(S(=O)(=O)Nc2nccs2)cc1)Nc1ccc(S(=O)(=O)Nc2nccs2)cc1
inhibition (Homo sapiens [1]): < 10%

COc1cccc(C(c2c(N)nc(SCC(N)=O)[nH]c2=O)c2c(N)nc(SCC(N)=O)[nH]c2=O)c1
inhibition (Homo sapiens [1]): 14.3%

C[C@H](O)c1ccc(-c2ccc(CNCCCSc3nnnn3-c3ccccc3)o2)cc1
inhibition (Homo sapiens [1]): < 10%

COc1ccc([C@H](CC(=O)O)NC(=O)CCc2c(C)c3ccc(O)cc3oc2=O)cc1OC
inhibition (Homo sapiens [1]): < 10%

Cc1cc(NS(=O)(=O)c2ccc(NC(=O)c3ccc(C(=O)Nc4ccc(S(=O)(=O)Nc5cc(C)on5)cc4)cc3)cc2)no1
inhibition (Homo sapiens [1]): inactive

COC(=O)c1cc(NCc2cc(Cl)c(OCC(N)=O)c(OC)c2)ccc1N1CCOCC1
inhibition (Homo sapiens [1]): < 10%

Cc1ccnc(NS(=O)(=O)c2ccc(NC(=O)CCC(=O)Nc3ccc(S(=O)(=O)Nc4nccc(C)n4)cc3)cc2)n1
inhibition (Homo sapiens [1]): < 10%

COc1ccc(CCNc2cc(N3CCN(CCO)CC3)ccc2[N+](=O)[O-])cc1OC
inhibition (Homo sapiens [1]): 30.7%
IC50 (SK-BR-3): 84.6 µM
IC50 (MCF7): > 100 µM
IC50 [2]: 296 µM
IC50 (A549): > 100 µM

CCOC(=O)c1c(C)n(Cc2ccccc2)c2ccc(OC[C@H](O)CN3CCN(CCO)CC3)cc12
inhibition (Homo sapiens [1]): < 10%

Cc1cc(NS(=O)(=O)c2ccc(NC(=O)CCCCC(=O)Nc3ccc(S(=O)(=O)Nc4cc(C)on4)cc3)cc2)no1
inhibition (Homo sapiens [1]): 20.7%

COc1ccccc1N(CC(=O)N/N=C/c1ccc(OCC(=O)Nc2ccccc2Cl)cc1)S(=O)(=O)c1ccc(C)cc1
inhibition (Homo sapiens [1]): 13.6%

Cc1noc(NS(=O)(=O)c2ccc(NC(=O)CC(=O)Nc3ccc(S(=O)(=O)Nc4onc(C)c4C)cc3)cc2)c1C
inhibition (Homo sapiens [1]): < 10%

Cc1cc(NS(=O)(=O)c2ccc(NC(=O)CC(=O)Nc3ccc(S(=O)(=O)Nc4cc(C)on4)cc3)cc2)no1
inhibition (Homo sapiens [1]): 65.6 to 66%

CS(=O)(=O)N(CC(=O)N/N=C/c1ccc(OCC(=O)Nc2ccc(F)cc2)cc1)c1ccc(Cl)c(Cl)c1
inhibition (Homo sapiens [1]): < 10%

COc1ccc(S(=O)(=O)N(CC(=O)N/N=C/c2ccc(OCC(N)=O)cc2)c2ccccc2)cc1
inhibition (Homo sapiens [1]): < 10%

Cc1cc(NS(=O)(=O)c2ccc(NC(=O)CCC(=O)Nc3ccc(S(=O)(=O)Nc4cc(C)on4)cc3)cc2)no1
inhibition (Homo sapiens [1]): 69.8 to 70%

NC(=O)COc1ccc(/C=N/NC(=O)[C@H]2CCCN2S(=O)(=O)c2ccc(Cl)cc2)cc1
inhibition (Homo sapiens [1]): < 10%

O=C(CC(=O)Nc1ccc(S(=O)(=O)Nc2ccccc2)cc1)Nc1ccc(S(=O)(=O)Nc2ccccc2)cc1
inhibition (Homo sapiens [1]): 30.4%

Cc1cc(C)c(NS(=O)(=O)c2ccc(NC(=O)CCCCC(=O)Nc3ccc(S(=O)(=O)Nc4c(C)cc(C)cc4C)cc3)cc2)c(C)c1
inhibition (Homo sapiens [1]): 21.5%

Cc1noc(NS(=O)(=O)c2ccc(NC(=O)CCC(=O)Nc3ccc(S(=O)(=O)Nc4onc(C)c4C)cc3)cc2)c1C
inhibition (Homo sapiens [1]): 48.7%

O=C(CCC(=O)Nc1ccc(S(=O)(=O)Nc2ccccc2)cc1)Nc1ccc(S(=O)(=O)Nc2ccccc2)cc1
inhibition (Homo sapiens [1]): 49.6%

CCCOC(=O)c1ccc(Oc2c(C)oc3c(CN4CCN(CCO)CC4)c(O)ccc3c2=O)cc1
inhibition (Homo sapiens [1]): < 10%

Cc1cc(NS(=O)(=O)c2ccc(NC(=O)CCCC(=O)Nc3ccc(S(=O)(=O)Nc4cc(C)on4)cc3)cc2)no1
inhibition (Heat shock protein HSP90 [3]): inactive
inhibition (Homo sapiens [1]): 59.3%
IC50 (SK-BR-3): 59.4 µM
IC50 (MCF7): 66.9 µM
inhibition (Homo sapiens [4]): Dose-dependent effect
IC50 [2]: 76.9 to 77 µM
inhibition (Heat shock protein HSP90 [5]): < 10%
IC50 (A549): 75.3 µM
Kd (Heat shock protein HSP90 [6]): 80.4 µM

CCOc1cc(CNc2ccc(N3CCOCC3)c(C(=O)OC)c2)cc(Cl)c1OCC(N)=O
inhibition (Homo sapiens [1]): < 10%

CC(=O)Nc1ccc(C(=O)OCCOC(=O)C2=C(C)NC(C)=C(C(=O)OCCNC(=O)c3ccccc3O)[C@H]2c2cccc([N+](=O)[O-])c2)cc1
inhibition (Homo sapiens [1]): < 10%

CC1=C(C(=O)OCCNC(=O)c2ccc(O)cc2)[C@@H](c2cccc([N+](=O)[O-])c2)C(C(=O)OCCNC(=O)c2ccccc2O)=C(C)N1
inhibition (Homo sapiens [1]): < 10%

O[C@H](COc1ccc(OC[C@H](O)CN2CCN(c3cccc(Cl)c3)CC2)cc1)CN1CCN(c2cccc(Cl)c2)CC1
inhibition (Homo sapiens [1]): 47.6%
IC50 (SK-BR-3): > 100 µM
IC50 (MCF7): 89.2 µM
IC50 [2]: 128 µM
IC50 (A549): > 100 µM

NC(=O)C1CCN(C[C@H](O)COc2ccc(OC[C@@H](O)CN3CCC(C(N)=O)CC3)cc2)CC1
inhibition (Homo sapiens [1]): < 10%

CCOC(=O)C1=C(CSc2nc3c(cc2C#N)CN(C)CC3)OC(N)=C(C#N)C1c1ccncc1 (stereo not drawn)
inhibition (Homo sapiens [1]): < 10%

O=C(CCC(=O)Nc1ccc(S(=O)(=O)Nc2ccccn2)cc1)Nc1ccc(S(=O)(=O)Nc2ccccn2)cc1
inhibition (Homo sapiens [1]): < 10%

CC.COc1ccc(NC(=O)C2=C(C)Nc3nc(CCCO)nn3[C@H]2c2ccc(OC)c(OC)c2)cc1
inhibition (Heat shock protein HSP90 [3]): inactive
inhibition (Homo sapiens [1]): 36.6%
IC50 (SK-BR-3): > 100 µM
IC50 (MCF7): > 100 µM
IC50 [2]: 154 µM
inhibition (Heat shock protein HSP90 [5]): 45.7%
IC50 (A549): > 100 µM
Kd (Heat shock protein HSP90 [6]): > 100 µM

Cn1nccc1NS(=O)(=O)c1ccc(NC(=O)CC(=O)Nc2ccc(S(=O)(=O)Nc3ccnn3C)cc2)cc1
inhibition (Homo sapiens [1]): 50.9%

C=C1[C@@H](C(=O)Nc2ccc(NS(=O)(=O)c3ccc(C)cc3)cc2)[C@@H]1C(=O)Nc1ccc(NS(=O)(=O)c2ccc(C)cc2)cc1
inhibition (Homo sapiens [1]): < 10%

Cn1c(SCC(=O)Nc2ccc3nc(SCC(=O)c4ccc(Cl)cc4)sc3c2)nnc1-c1ccc(N)cc1
inhibition (Homo sapiens [1]): < 10%

COc1ccc(NS(=O)(=O)c2ccc(NC(=O)CCC(=O)Nc3ccc(S(=O)(=O)Nc4ccc(OC)nn4)cc3)cc2)nn1
inhibition (Homo sapiens [1]): < 10%

CO[C@H]1/C=C\C=C(/C)C(=O)NC2=CC(=O)C(NCCN(C)C)=C(C[C@@H](C)C[C@H](OC)[C@H](O)[C@@H](C)/C=C(\C)[C@@H]1OC(N)=O)C2=O (stereo in doubt)
inhibition (Homo sapiens [7]): inactive

Cc1ccnc(NS(=O)(=O)c2ccc(NC(=O)c3cccc(C(=O)Nc4ccc(S(=O)(=O)Nc5nccc(C)n5)cc4)c3)cc2)n1
inhibition (Homo sapiens [1]): < 10%

CCOc1ccc(C(=O)C2=C(O)C(=O)N(CCOCCO)[C@@H]2c2cccc(OC)c2)cc1
inhibition (Homo sapiens [1]): < 10%

COc1ccc(-c2c(C)oc3cc(OCCN4CCN(CCO)CC4)ccc3c2=O)cc1OC
inhibition (Homo sapiens [1]): < 10%

CCOC(=O)c1cccc(NC(=O)CSc2nnc(-c3ccc(O)cc3)n2Cc2ccccc2)c1
inhibition (Homo sapiens [1]): 14.1%

O=C(CCC(=O)Nc1ccc(S(=O)(=O)Nc2ncccn2)cc1)Nc1ccc(S(=O)(=O)Nc2ncccn2)cc1
inhibition (Homo sapiens [1]): < 10%
